Measurements collected from several papers.
Compare with care: the assays were run in different laboratories.
Medium: plasma

SMILES	test system	conditions	half-life [h]
COc1ccc(-n2nc(C(N)=O)c3c2C(=O)N(c2ccc(N4CCCCC4=O)cc2)CC3)cc1	human	oral, 10 mg, single dose, healthy volunteers	12.7
COc1ccc(-n2nc(C(N)=O)c3c2C(=O)N(c2ccc(N4CCCCC4=O)cc2)CC3)cc1	human	oral, 20 mg, single dose, healthy volunteers	~13
CO[C@H]1CC[C@H](N2C(=O)CNc3ncc(-c4ccc(C(C)(C)O)nc4)nc32)CC1	human	oral, 7.5 mg, patients	7.68
CO[C@H]1/C=C\C=C(/C)C(=O)NC2=CC(=O)C(NCCN(C)C)=C(C[C@@H](C)C[C@H](OC)[C@H](O)[C@@H](C)/C=C(\C)[C@@H]1OC(N)=O)C2=O	human	intravenous, 12 mg/m², patients, infusion	14.1
CC(=O)Oc1ccccc1C(=O)O	human	oral, 650 mg, healthy volunteers	0.53
COc1cc(C(=O)NC2CCN(C)CC2)c(F)cc1Nc1ncc(C(F)(F)F)c(Oc2cccc3c2C(=O)N(C)C3)n1	human	oral, 200 mg, multiple doses, once daily, patients	20.4
Cn1cc(-c2ccc(S(=O)(=O)[C@@H]3C[C@@H](C(=O)NC4(C#N)CC4)N(C(=O)C4(C(F)(F)F)CC4)C3)c(C(F)(F)F)c2)cn1	human	oral, 1 mg, single dose, fasted, healthy volunteers	5.47
Cc1nc(-c2cn3c(n2)-c2ccc(-c4cnn(C(C)(C)C(N)=O)c4)cc2OCC3)n(C(C)C)n1	human	oral, 2 mg, patients	28.1
CCOc1cc([C@@H](CS(C)(=O)=O)N2C(=O)c3cccc(NC(C)=O)c3C2=O)ccc1OC	human	oral, 30 mg, single dose, healthy volunteers	8.08
CCOc1cc2ncc(C#N)c(Nc3ccc(OCc4ccccn4)c(Cl)c3)c2cc1NC(=O)/C=C/[C@H]1CCCN1C	human	oral, 80 mg, single dose	12.9
CS(=O)(=O)CCC#N	human	oral, 100 mg, multiple doses, once daily	16
CC(C)(O)c1ccccc1-c1ccc2[nH]c(/C=C/c3ccc(C(F)(F)F)cc3)nc2c1	male human	oral, 50 mg, single dose, fasted, healthy volunteers	68.6
c1cnc2ccc(Nc3nc(NC4CC4)c4nc[nH]c4n3)cc2c1	human	oral, 100 mg/m², patients	3.6
CS(=O)(=O)n1cc2c(n1)CN([C@H]1CO[C@H](c3cc(F)ccc3F)[C@@H](N)C1)C2	male human	oral, 10 mg, single dose, fasted	49.9
O=C(Nc1c(Cl)cncc1Cl)c1ccc(OC(F)F)c(OCC2CC2)c1	human	oral, 0.5 mg, single dose	19.9
CC(C)(C)OC[C@@H]1C(=O)NCCN1C(=O)C[C@H](N)Cc1cc(F)c(F)cc1F	male human	oral, 5 mg, multiple doses, steady state, healthy volunteers	24.7
C[C@@H](c1ccc2nccn2c1)n1nnc2ncc(-c3cnn(C)c3)nc21	human	oral, 200 mg	4.2

SMILES	test system	conditions	half-life [h]
COCCOc1cnc2ccn([C@H](C)c3nnc4c(F)cc(-c5cnn(C)c5)cn34)c(=O)c2c1	human	oral, 50 mg, multiple doses, once daily, patients	15.3
CC(C)(Sc1ccncc1-c1ccc(C#N)c2ccccc12)C(=O)O	male human	oral, 5 mg, single dose, fasted, healthy volunteers	14.2
OC[C@H]1O[C@@H](c2ccc(Cl)c(Cc3ccc(O[C@H]4CCOC4)cc3)c2)[C@H](O)[C@@H](O)[C@@H]1O	male human	oral, 25 mg, multiple doses, once daily, steady state	8.44
CC(C)n1cc(C#N)c2cc(-n3cc(C(=O)O)cn3)ccc21	human	oral, 100 mg, single dose, fasted, healthy volunteers	6.6
Cc1cc(Nc2ncc(Cl)c(Nc3ccccc3S(=O)(=O)C(C)C)n2)c2c(c1C1CCN(C)CC1)C[C@@H](C)O2	human	oral, 160 mg, single dose, fasted, healthy volunteers	34.6
C/C(=C\c1csc(C)n1)[C@@H]1C[C@@H]2O[C@]2(C)CCC[C@H](C)[C@H](O)[C@@H](C)C(=O)C(C)(C)[C@@H](O)CC(=O)N1	human	intravenous, 20 mg/m², patients	62.2
CO[C@@H]1[C@H](OC(=O)N2CC(CCN3CCOCC3)C2)CC[C@]2(CO2)[C@H]1[C@@]1(C)O[C@@H]1CC=C(C)C	human	subcutaneous, 4.8 mg, single dose, healthy volunteers	0.91
CC(C)[C@](O)(c1ccc2cc(OC(F)F)c(OC(F)F)cc2c1)c1c[nH]nn1	female human	oral, 450 mg, single dose	6.4
CCNCCCNC/C=C\CNCCCNCC	human	intravenous, 100 mg, patients, infusion	0.19
C[C@@H](Nc1cc(F)cc(F)c1)c1cc(C(=O)N(C)C)cc2c(=O)cc(N3CCOCC3)oc12	human	oral, 30 mg, patients	3.79
CCOc1cc([C@@H](CS(C)(=O)=O)N2C(=O)c3cccc(NC(C)=O)c3C2=O)ccc1OC	male human	oral, 20 mg, single dose, healthy volunteers	7.6
NS(=O)(=O)NCCNc1nonc1C(=NO)Nc1ccc(F)c(Br)c1	human	oral, 300 mg, multiple doses, twice daily, steady state, patients	3.9
Nc1cc(C(F)(F)F)c(-c2cc(N3CCOCC3)nc(N3CCOCC3)n2)cn1	human	oral, 100 mg/day, patients	30.6
C#C[C@]1(COP(=O)(O)OP(=O)(O)OP(=O)(O)O)O[C@@H](n2cnc3c(N)nc(F)nc32)C[C@@H]1O	human	oral, 200 mg, single dose	116
COc1ccc([C@@H]2CN(C(=O)[C@@H](O)CO)C[C@@]2(C)[C@@H](C)O)cc1OC1CN(c2ccc(C)cn2)C1	human	oral, 1.5 mg, single dose, healthy volunteers	13.5
O=C(/C=C/c1cccc(S(=O)(=O)Nc2ccccc2)c1)NO	human	intravenous, 1900 mg/m², patients	1.43
